Assay results as given in ChEMBL document CHEMBL1135775 (J Med Chem, 2002).
Where “and” joins values, the source holds several entries; their conditions need not be identical. Equal values may be shown once.

Key:
[1] = Ratio of the IC50 value of Mazindol to that of the compound.; type: functional
[2] = molecular target: T1, Sodium-dependent serotonin transporter (Homo sapiens, UniProt P31645); test: Inhibition of 5-HT uptake in HEK cells expressing human serotonin transporter (hSERT); type: functional, cell-based, HEK293
T1 sequence (P31645 whole entry): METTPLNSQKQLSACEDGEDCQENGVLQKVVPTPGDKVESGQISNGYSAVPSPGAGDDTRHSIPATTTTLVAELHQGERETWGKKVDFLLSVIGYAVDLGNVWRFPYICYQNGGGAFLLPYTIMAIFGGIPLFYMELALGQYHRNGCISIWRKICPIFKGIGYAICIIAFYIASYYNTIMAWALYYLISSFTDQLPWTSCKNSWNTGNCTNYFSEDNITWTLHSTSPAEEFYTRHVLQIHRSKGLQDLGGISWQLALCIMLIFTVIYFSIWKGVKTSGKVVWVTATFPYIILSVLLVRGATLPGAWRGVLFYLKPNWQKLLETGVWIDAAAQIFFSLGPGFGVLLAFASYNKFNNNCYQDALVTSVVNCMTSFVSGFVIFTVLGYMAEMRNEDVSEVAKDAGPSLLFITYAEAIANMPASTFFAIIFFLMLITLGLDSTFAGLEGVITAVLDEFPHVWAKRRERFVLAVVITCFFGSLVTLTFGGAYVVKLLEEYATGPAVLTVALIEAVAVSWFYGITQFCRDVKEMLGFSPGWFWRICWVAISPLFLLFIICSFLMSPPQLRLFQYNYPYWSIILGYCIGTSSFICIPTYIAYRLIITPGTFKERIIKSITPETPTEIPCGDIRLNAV
Method in brief: (§1)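 Scraped HEK293 cells expressing hSERT or hDAT in Krebs-HEPES, preincubated 10 min at 25 °C with test compound. Uptake started with [3H]serotonin or [3H]dopamine (20 nM final), stopped after 10 min by filtration on PEI-soaked GF/C filters.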

[3] = molecular target: Monoamine transporters; serotonin & dopamine (Homo sapiens) (UniProt P31645+Q01959); test: Selectivity ratio as ratio of IC50 value against SERT to that of DAT; type: protein assay
Chain of Monoamine transporters; serotonin & dopamine (Homo sapiens) (P31645 whole entry, looked up): as the sequence (P31645 whole entry) above
Chain of Monoamine transporters; serotonin & dopamine (Homo sapiens) (Q01959 whole entry, looked up): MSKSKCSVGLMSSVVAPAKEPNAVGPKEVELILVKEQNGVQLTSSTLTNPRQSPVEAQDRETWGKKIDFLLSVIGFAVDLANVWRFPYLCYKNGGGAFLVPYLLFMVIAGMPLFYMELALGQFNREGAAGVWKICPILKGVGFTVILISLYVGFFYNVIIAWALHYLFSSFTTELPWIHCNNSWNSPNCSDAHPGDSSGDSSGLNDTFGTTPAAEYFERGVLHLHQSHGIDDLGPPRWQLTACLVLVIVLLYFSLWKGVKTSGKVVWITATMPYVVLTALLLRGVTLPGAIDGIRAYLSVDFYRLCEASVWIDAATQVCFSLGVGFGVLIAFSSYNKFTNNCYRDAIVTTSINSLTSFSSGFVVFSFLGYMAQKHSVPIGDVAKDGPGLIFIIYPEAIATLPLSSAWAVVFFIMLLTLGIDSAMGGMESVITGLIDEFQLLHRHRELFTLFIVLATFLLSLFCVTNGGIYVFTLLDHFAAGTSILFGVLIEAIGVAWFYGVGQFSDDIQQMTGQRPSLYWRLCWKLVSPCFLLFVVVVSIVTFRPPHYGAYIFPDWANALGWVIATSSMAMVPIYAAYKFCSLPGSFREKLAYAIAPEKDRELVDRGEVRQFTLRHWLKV

[4] = Discrimination ratio against SERT as ratio of IC50 to that of Ki uptake to SERT.; type: functional
[5] = molecular target: Monoamine transporters; Norepinephrine & dopamine (Homo sapiens) (UniProt Q01959+P23975); test: Selectivity ratio as ratio of IC50 value against NET to that of DAT; type: protein assay
Chain of Monoamine transporters; Norepinephrine & dopamine (Homo sapiens) (P23975 whole entry, looked up): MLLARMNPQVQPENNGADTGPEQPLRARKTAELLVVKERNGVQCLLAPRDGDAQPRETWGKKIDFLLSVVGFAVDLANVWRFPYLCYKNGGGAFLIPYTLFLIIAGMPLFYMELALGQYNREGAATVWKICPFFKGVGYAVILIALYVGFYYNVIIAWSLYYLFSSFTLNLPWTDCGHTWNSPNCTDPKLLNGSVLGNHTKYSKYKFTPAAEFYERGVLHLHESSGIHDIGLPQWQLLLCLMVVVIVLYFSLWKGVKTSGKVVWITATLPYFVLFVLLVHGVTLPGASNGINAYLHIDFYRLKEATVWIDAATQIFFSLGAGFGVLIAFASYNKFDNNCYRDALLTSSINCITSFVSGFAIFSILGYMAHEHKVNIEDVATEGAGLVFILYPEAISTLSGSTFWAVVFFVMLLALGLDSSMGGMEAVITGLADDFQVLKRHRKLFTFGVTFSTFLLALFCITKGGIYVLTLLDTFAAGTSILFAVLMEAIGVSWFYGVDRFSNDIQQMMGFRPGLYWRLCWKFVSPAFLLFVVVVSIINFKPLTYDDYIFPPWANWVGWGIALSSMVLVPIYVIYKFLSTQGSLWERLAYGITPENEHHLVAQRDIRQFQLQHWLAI
Chain of Monoamine transporters; Norepinephrine & dopamine (Homo sapiens) (Q01959 whole entry, looked up): as the sequence (Q01959 whole entry, looked up) above

[6] = molecular target: T2, Sodium-dependent dopamine transporter (Homo sapiens, UniProt Q01959); test: Displacement of [125I]- RTI-55 from Dopamine transporter expressed in HEK cells; type: cell-based, HEK293
T2 sequence (Q01959 whole entry): as the sequence (Q01959 whole entry, looked up) above
Method in brief: (§2)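 Membranes from HEK293 cells expressing hDAT, hSERT or hNET (10–15 μg protein) preincubated 10 min with test compound in Krebs-HEPES pH 7.4. Two or three experiments in duplicate; IC50 converted to Ki by Cheng-Prusoff.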

[7] = Discrimination ratio against DAT as ratio of IC50 to that of Ki uptake to DAT.; type: functional
[8] = molecular target: T3, Sodium-dependent noradrenaline transporter (Homo sapiens, UniProt P23975); test: Inhibition of NE uptake in HEK cells expressing human noradrenaline transporter (hNET); type: functional, cell-based, HEK293
T3 sequence (P23975 whole entry): as the sequence (P23975 whole entry, looked up) above

[9] = molecular target: T3, Sodium-dependent noradrenaline transporter; test: Displacement of [125I]RTI-55 from human Norepinephrine transporter expressed in HEK cells; type: cell-based, HEK293
[10] = Discrimination ratio against NET as ratio of IC50 to that of Ki uptake to NET.; type: functional
[11] = molecular target: T2, Sodium-dependent dopamine transporter; test: Inhibition of dopamine uptake in HEK cells expressing human dopamine transporter (hDAT); type: functional, cell-based, HEK293; method in brief: as §1
[12] = molecular target: T1, Sodium-dependent serotonin transporter; test: Displacement of [125I]- RTI-55 from Serotonin transporter expressed in HEK cells; type: cell-based, HEK293; method in brief: as §2
[13] = molecular target: Sodium-dependent dopamine transporter (Rattus norvegicus) (UniProt P23977); test: Ability to displace [3H]WIN-35428 from Dopamine Transporter of rat striatal membrane at a concentration of 10 E-6 M
Chain of Sodium-dependent dopamine transporter (Rattus norvegicus) (P23977 whole entry): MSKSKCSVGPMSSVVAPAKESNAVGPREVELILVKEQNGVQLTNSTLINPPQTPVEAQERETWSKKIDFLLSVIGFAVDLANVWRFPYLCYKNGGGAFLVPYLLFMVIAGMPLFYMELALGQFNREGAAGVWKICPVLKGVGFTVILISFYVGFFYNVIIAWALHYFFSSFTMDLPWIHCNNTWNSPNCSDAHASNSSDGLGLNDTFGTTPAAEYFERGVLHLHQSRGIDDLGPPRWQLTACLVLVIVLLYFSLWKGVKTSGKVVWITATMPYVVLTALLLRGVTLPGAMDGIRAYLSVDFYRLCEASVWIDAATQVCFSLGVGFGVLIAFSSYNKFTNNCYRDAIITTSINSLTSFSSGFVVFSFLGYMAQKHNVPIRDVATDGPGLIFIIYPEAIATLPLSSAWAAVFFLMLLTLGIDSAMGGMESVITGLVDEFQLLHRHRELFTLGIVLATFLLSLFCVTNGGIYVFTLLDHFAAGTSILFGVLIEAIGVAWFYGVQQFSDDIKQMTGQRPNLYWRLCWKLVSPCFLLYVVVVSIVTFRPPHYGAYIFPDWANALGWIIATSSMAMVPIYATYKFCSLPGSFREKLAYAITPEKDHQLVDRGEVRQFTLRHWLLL

[14] = molecular target: Sodium-dependent dopamine transporter (Rattus norvegicus, UniProt P23977); test: Ability to displace [3H]WIN-35428 from Dopamine Transporter of rat striatal membrane
Chain of Sodium-dependent dopamine transporter (Rattus norvegicus, UniProt P23977) (P23977 whole entry): as above
Method in brief: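 Rat striatum (male Sprague-Dawley, 200-225 g) homogenised in ice-cold sucrose phosphate buffer pH 7.4, washed, resuspended at 10 mg/mL. Filtration on PEI-soaked GF/B filters, scintillation counting. Four experiments in triplicate.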

[15] = molecular target: T3, Sodium-dependent noradrenaline transporter; test: Ability to displace [125I]- RTI-55 binding at the Norepinephrine transporter site on HEK cells expressing cDNA for the human transporter (hNET); type: cell-based, HEK293
Method in brief: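 Membranes from HEK293 cells expressing hDAT, hSERT or hNET (10–15 μg protein) preincubated 10 min with test compound in Krebs-HEPES pH 7.4. Then 40–80 pM [125I]RTI-55 added, 90 min at 25 °C, GF/C filtration. […] Two or three experiments in duplicate; IC50 converted to Ki by Cheng-Prusoff.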

[16] = molecular target: T2, Sodium-dependent dopamine transporter; test: Ability to block the uptake of […] at the Dopamine transporter of HEK cells expressing cDNA for the human transporter (hDAT); type: functional, cell-based, HEK293

COc1ccc(C2(O)c3ccccc3C3=NCCCN32)cc1OC (stereo not given)
Ratio [1]: 0.1

COc1ccc(C2(O)c3ccccc3C3=NCCCN32)cc1 (stereo not given)
Ratio [1]: 3.2
IC50 [2]: 94 nM
Ratio [3]: 1.5
Ratio [4]: 1.7
Ratio [5]: 2.3
Ki [6]: 36.2 nM
Ratio [7]: 0.8
IC50 [8]: 4.1 nM
Ki [9]: 84 nM
Ratio [10]: 0.05
IC50 [11]: 30.4 nM
Ki [12]: 55.9 nM

OC1(c2ccc(-c3ccccc3)cc2)c2ccccc2C2=NCCN21 (stereo not given)
Ratio [1]: < 0.002
inhibition [13]: 14.1%

OC1(c2ccccc2)c2cc(Cl)ccc2C2=NCCN21 (stereo not given)
Ratio [1]: 0.1

OC1(c2ccc(Cl)cc2)c2ccccc2C2=NCCCN21 (stereo not given)
Ratio [1]: 8.1 and 10.1
IC50 [2]: 53 nM
Ratio [3]: 23
Ratio [4]: 1.4
Ratio [5]: 10.6
Ratio [7]: 2.2
IC50 [8]: 4.9 nM
Ratio [10]: 2.2
IC50 [11]: 3.7 nM

Cc1cc(C)c2c(c1)C1=NCCN1C2(O)c1ccc(Cl)cc1 (stereo not given)
Ratio [1]: 0.6

C=CCOc1ccc(C2(O)c3ccccc3C3=NCCCN32)cc1 (stereo not given)
Ratio [1]: 0.1

OC1(c2ccc(OCc3ccccc3)cc2)c2ccccc2C2=NCCCN21 (stereo not given)
Ratio [1]: 0.1

CC1(c2ccc(Cl)cc2)c2ccccc2C2=NCCCN21 (stereo not given)
Ratio [1]: 0.3

OC1(c2ccc(Cl)cc2)c2ccccc2C2=NCCN21 (stereo not given) [MAZINDOL]
IC50 [2]: 94 nM
IC50 [8]: 4.9 nM

Clc1ccc(C2c3ccccc3C3=NCCN32)cc1 (stereo not given)
Ratio [1]: 1.4
IC50 [2]: 15 nM
Ki [6]: 23 nM
IC50 [8]: 6.9 nM
Ki [9]: 170 nM
IC50 [11]: 6 nM
Ki [12]: 26 nM

OC1(c2ccccn2)c2ccccc2C2=NCCN21 (stereo not given)
Ratio [1]: < 0.002

OC1(c2ccc3c(c2)OCO3)c2ccccc2C2=NCCCN21 (stereo not given)
IC50 [2]: 83 nM
IC50 [14]: 1.94 nM
Ki [15]: 8.8 nM
Ratio [3]: 10
Ratio [4]: 3.2
Ratio [5]: 3.5
IC50 [16]: 2.21 nM
Ki [6]: 2.55 nM
Ratio [7]: 0.8
IC50 [8]: 0.62 nM
Ratio [10]: 0.07
Ki [12]: 25.6 nM

COc1ccc(C2(O)c3ccccc3C3=NCCN32)cc1 (stereo not given)
Ratio [1]: 0.4

OC1(c2cccc(C(F)(F)F)c2)c2ccccc2C2=NCCN21 (stereo not given)
Ratio [1]: 0.04

OC1(c2ccc(Cl)cc2)c2cccc(-c3ccccc3)c2C2=NCCN21 (stereo not given)
Ratio [1]: 0.1

OC1(c2ccc3c(c2)OCO3)c2ccccc2C2=NCCN21 (stereo not given)
Ratio [1]: 0.4

OC1(c2ccc3c(c2)OCCO3)c2ccccc2C2=NCCN21 (stereo not given)
Ratio [1]: 0.03

OC1(c2ccc(Cl)cc2)c2c(ccc3c2OCO3)C2=NCCN21 (stereo not given)
Ratio [1]: 0.1

COC(=O)c1ccc(C2(O)c3ccccc3C3=NCCN32)cc1 (stereo not given)
Ratio [1]: 0.002

OC1(c2ccccc2)c2c(Cl)cccc2C2=NCCN21 (stereo not given)
Ratio [1]: 0.1

COC1(c2ccc(Cl)cc2)c2ccccc2C2=NCCN21 (stereo not given)
Ratio [1]: 0.008
IC50 [14]: 1010 nM

COc1ccc(C2(O)c3ccccc3C3=NCCN32)cc1OC (stereo not given)
Ratio [1]: 0.001

Cc1ccc(C2(O)c3ccccc3C3=NCCN32)cc1 (stereo not given)
Ratio [1]: 0.1

OC1(c2ccc(Cl)cc2)c2cccc(F)c2C2=NCCN21 (stereo not given)
Ratio [1]: 3.5
IC50 [2]: 129 nM
Ratio [3]: 1.65
Ratio [4]: 3.4
Ratio [5]: 0.04
Ki [6]: 23.1 nM
Ratio [7]: 4
IC50 [8]: 5 nM
Ki [9]: 0.9 nM
Ratio [10]: 5.6
IC50 [11]: 91 nM
Ki [12]: 38.1 nM

OC1(c2ccncc2)c2ccccc2C2=NCCN21 (stereo not given)
Ratio [1]: 0.1

C=CCOc1cccc(C2(O)c3ccccc3C3=NCCCN32)c1 (stereo not given)
Ratio [1]: 0.2
IC50 [14]: 219 nM

COCC1(c2ccc(Cl)cc2)c2ccccc2C2=NCCCN21 (stereo not given)
Ratio [1]: < 0.002

COc1cc(C2(O)c3ccccc3C3=NCCN32)cc(OC)c1OC (stereo not given)
Ratio [1]: < 0.002

COc1cccc2c1C1=NCCN1C2(O)c1ccc(Cl)cc1 (stereo not given)
Ratio [1]: 9
IC50 [2]: 280 nM
Ratio [3]: 300
Ratio [4]: 0.3
Ratio [5]: 2.3
Ki [6]: 2.9 nM
Ratio [7]: 14.5
IC50 [8]: 4.7 nM
Ki [9]: 6.8 nM
Ratio [10]: 0.7
IC50 [11]: 42 nM
Ki [12]: 870 nM

OC1(c2ccc(Cl)cc2)c2cc(Cl)c(Cl)cc2C2=NCCN21 (stereo not given)
Ratio [1]: 0.6
IC50 [2]: 444 nM
Ratio [3]: 1280
Ratio [4]: 0.3
Ratio [5]: 38
Ki [6]: 1.05 nM
Ratio [7]: 5.7
IC50 [8]: 10 nM
Ki [9]: 40 nM
Ratio [10]: 0.3
IC50 [11]: 6 nM
Ki [12]: 1350 nM

OC1(c2cccnc2)c2ccccc2C2=NCCN21 (stereo not given)
Ratio [1]: 0.013

COc1ccc2c(c1)C(O)(c1ccc(Cl)cc1)N1CCN=C21 (stereo not given)
Ratio [1]: 3.2
IC50 [2]: 1960 nM
Ratio [3]: 172
Ratio [4]: 1.9
Ratio [5]: 3.9
Ki [6]: 6 nM
Ratio [7]: 2.8
IC50 [8]: 1.46 nM
Ki [9]: 23 nM
Ratio [10]: 0.06
IC50 [11]: 16.7 nM
Ki [12]: 1030 nM

COc1cccc2c1C(O)(c1ccc(Cl)cc1)N1CCN=C21 (stereo not given)
Ratio [1]: 0.6
IC50 [2]: 3600 nM
Ratio [3]: 193
Ratio [4]: 1.8
Ratio [5]: 2.2
Ki [6]: 10.3 nM
Ratio [7]: 5.8
IC50 [8]: 1.73 nM
Ki [9]: 23.1 nM
Ratio [10]: 0.07
IC50 [11]: 60 nM
Ki [12]: 1990 nM

OC1(c2ccc(C(F)(F)F)cc2)c2ccccc2C2=NCCN21 (stereo not given)
Ratio [1]: 0.03

OC1(c2ccccc2)c2ccccc2C2=NCCN21 (stereo not given)
Ratio [1]: 0.1
IC50 [2]: 2140 nM
Ratio [3]: 1.6
Ratio [4]: 1.2
Ratio [5]: 0.1
Ki [6]: 1070 nM
Ratio [7]: 0.7
IC50 [8]: 2.8 nM
Ki [9]: 100 nM
Ratio [10]: 0.03
IC50 [11]: 730 nM
Ki [12]: 1760 nM

Oc1ccc(C2(O)c3ccccc3C3=NCCCN32)cc1 (stereo not given)
Ratio [1]: 2.4
IC50 [2]: 60 nM
Ratio [3]: 0.9
Ratio [4]: 0.8
Ratio [5]: 4.4
Ki [6]: 87.1 nM
Ratio [7]: 0.7
IC50 [8]: 1.9 nM
Ki [9]: 380 nM
Ratio [10]: 0.005
IC50 [11]: 59 nM
Ki [12]: 77 nM

CN(C)Cc1ccc(C2(O)c3ccccc3C3=NCCN32)cc1 (stereo not given)
Ratio [1]: 0.003
